HTRA1 inh = HTRA1 (human) protease inhibition | hit rate 0.5% among 340,000 | AID 504803 | inhibition, % at 5.96 µM | recombinant HTRA1, FP-rhodamine activity-based probe, fluorescence polarization | Q92743; in the data active = inhibition above about 36%
SIAE primary = blocks human sialic acid acetylesterase. hit rate 0.69% among 370,000. AID 1053197. SIAE FP-Rh probe binding, fluorescence polarization. inhibition, % at 9.66 µM;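 active = inhibition above a cutoff: mean of compounds within the control limits plus 3 SD of those, cut at about 17% in these data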
Target sequence (Q9HAT2 whole entry, looked up): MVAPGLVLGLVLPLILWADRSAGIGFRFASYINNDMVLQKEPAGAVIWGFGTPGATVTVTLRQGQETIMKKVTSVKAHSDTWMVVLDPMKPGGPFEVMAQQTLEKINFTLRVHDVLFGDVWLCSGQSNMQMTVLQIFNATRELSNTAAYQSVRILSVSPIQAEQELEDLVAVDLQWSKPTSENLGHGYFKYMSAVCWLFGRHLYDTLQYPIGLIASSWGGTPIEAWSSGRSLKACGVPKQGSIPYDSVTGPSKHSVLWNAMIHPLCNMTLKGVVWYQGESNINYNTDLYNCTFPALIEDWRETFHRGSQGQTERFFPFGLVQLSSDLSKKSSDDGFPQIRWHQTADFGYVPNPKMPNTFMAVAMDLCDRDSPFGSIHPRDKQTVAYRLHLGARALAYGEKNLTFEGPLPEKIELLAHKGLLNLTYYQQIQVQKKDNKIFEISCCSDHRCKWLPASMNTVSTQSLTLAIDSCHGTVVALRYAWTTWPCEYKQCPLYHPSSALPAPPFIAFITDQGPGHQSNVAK
mABHD4 FP = inhibitors of mouse ABHD4; Q8VD66; purified mABHD4, FP-Rh probe fluorescence polarization; inhibition, % at 8.92 µM; hit rate 0.54% among 370,000; AID 720543;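 active = inhibition exceeding the mean over every tested compound plus 3 SD, cut at about 30% in these data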
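Test system: mouse ABHD4 enzyme, wild type. Reagent: FP-Rh fluorescent activity-based probe, added after compound pre-incubation. Timing: pre-incubation 45 min, probe exposure 60 min, at 25 °C. Technique: FP readout, ex 525 nm / em 598 nm. Benchmarks: high control S159A mutant with DMSO, low control median of compound wells.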
PRMT1 inh = inhibitors of human PRMT1; recombinant PRMT1, activity-based probe fluorescence polarization; inhibition, % at 2.79 µM; hit rate 1.3% among 370,000;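 active = inhibition above about 21% made by adding two undisclosed values, limit read from the data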
rCAG RNA binder = molecules binding r(CAG) RNA repeats. hit rate 1.3% among 370,000. AID 651821. inhibition, % at 3 µM. r(CAG) RNA repeat, TO-PRO-1 dye displacement fluorescence;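 active = inhibition above the plate cutoff, the mean of all test compounds on that plate plus 3 SD, cut at about 35% in these data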;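 note: higher means more dye released from RNA so lower well fluorescence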
rCAG binder conf = r(CAG) RNA repeat binding, confirmation | shares compounds with rCAG RNA binder | TO-PRO-1 dye displacement fluorescence | inhibition, % at 3 µM | hit rate 70% among 4,300;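 active = inhibition above a per-plate cutoff, the mean inhibition of sample wells plus 3 SD, cut at about 35% in these data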;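 note: loss of TO-PRO-1 fluorescence as compound displaces dye from 1x1 AA loop RNA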
DNA CAG counter = disrupts DNA CAG TO-PRO-1 complex, flagging rCAG hits. shares compounds with rCAG RNA binder. d(CAG) DNA oligo TO-PRO-1 dye displacement, fluorescence. inhibition, % at 3 µM. hit rate 94% among 4,300;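 active = inhibition above its plate's cutoff, the mean test-well inhibition plus 3 SD, cut at about 4.8% in these data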;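 note: hits displace the dye from DNA and so lower well fluorescence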
PRMT1 inh conf = PRMT1 (human) inhibition, FP confirmation; hit rate 42% among 3,300; recombinant His-PRMT1, activity-based probe fluorescence polarization; shares compounds with PRMT1 inh; inhibition, % at 2.79 µM; AID 687036;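 active = mean inhibition across replicates above the hit cutoff derived for the earlier primary screen, cut at about 22% in these data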
ABHD4 confirm = confirmation of mouse ABHD4 inhibitors. shares compounds with mABHD4 FP. purified mABHD4, FP-Rh probe fluorescence polarization. inhibition, % at 8.92 µM. hit rate 55% among 1,800. AID 720658;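 active = mean inhibition across replicates above the hit cutoff set in the primary screen, cut at about 30% in these data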
Of the large screens only hits and unclear results are named; the others gave an inactive call (follow-up assays come after a bar, where shown). Rows were chosen to be rich in hits. Some 3.3% of all compounds tested hit in one or more screens of this group.

O=C(N/N=C/c1c(O)n(CCc2ccc(F)cc2)c(=O)[nH]c1=O)c1ccccc1	none (no result: HTRA1 inh)
C1=C(c2ccccc2)CCNC1	none
O=C1NC(=O)N(Cc2ccc(F)cc2)C(=O)/C1=C\c1ccc([N+](=O)[O-])s1	HTRA1 inh 43, PRMT1 inh 39, rCAG RNA binder 93 | rCAG binder conf 79 | DNA CAG counter 40 | PRMT1 inh conf 72
COc1ccc(C2=NCC(=S)Nc3ccc(Cl)cc32)cc1OC	none
CC(C)N1C(=O)/C(=C/C=C/c2ccco2)C(=O)N(Cc2ccco2)C1=O	PRMT1 inh 29, rCAG RNA binder 45 | rCAG binder conf inactive | DNA CAG counter 11 | PRMT1 inh conf inactive
CN1CCN(C(=O)COc2ccc3ccccc3c2Br)CC1	none
COc1cc2c(cc1OC)C1C(=O)c3ccc4c(c3OC1CO2)CC(C(C)C)O4 (configuration not stated)	none
O=C1NC(=O)N(c2cccc(Cl)c2)C(=O)/C1=C\c1ccc(Sc2nc3ccccc3[nH]2)o1	PRMT1 inh 33, rCAG RNA binder 72 | rCAG binder conf 50 | DNA CAG counter 22 | PRMT1 inh conf 42
CC1=NCCc2c1[nH]c1cc(O)ccc21	PRMT1 inh 118.9 | PRMT1 inh conf 124.7
S=P(N1CCOCC1)(N1CC1)N1CC1	none
CCN1C(=O)C(=C2C=C(C)N(Cc3ccco3)C(C)=C2)C(=O)N(CC)C1=S	none
Cc1ccc(/C=C2/C(=O)NC(=O)N(CCc3ccc(F)cc3)C2=O)o1	none
CC12CCC(=O)C=C1C=CC1C2CCC2(C)C(O)CCC12 (configuration not stated)	none
CCOC(=O)c1c(/N=C/c2c(O)n(-c3cccc(C)c3)c(=O)[nH]c2=O)sc2c1CCCC2	none
O=C(N/N=C/c1c(O)n(Cc2ccc(F)cc2)c(=O)[nH]c1=O)c1ccccc1O	mABHD4 FP 34, rCAG RNA binder 85 | rCAG binder conf 67 | DNA CAG counter 26 | ABHD4 confirm 52
CN1C(=O)C(=Cc2ccccc2OCc2ccc(C(=O)O)cc2)C(=O)N(C)C1=O	none
CCN1C(=O)C(=C/C=C/c2ccco2)C(=O)N(CC)C1=S	PRMT1 inh 27, rCAG RNA binder 56 | rCAG binder conf 49 | DNA CAG counter 17 | PRMT1 inh conf 34
NC(=O)C1CCN(/C=C2\C(=O)NC(=O)N(Cc3ccco3)C2=O)CC1	none
Cc1ccc(-c2nc(N3CCOCC3)s[n+]2-c2ccccc2)cc1	none
N#CCCn1cc(C(=O)Nc2ccccc2Cl)c(-c2ccc([N+](=O)[O-])cc2)n1	none
Nc1cc(Cl)c2nonc2c1[N+](=O)[O-]	PRMT1 inh 40.8 | PRMT1 inh conf inactive
O=[N+]([O-])c1cc(S(=O)(=O)c2ccc(O)c([N+](=O)[O-])c2)ccc1O	mABHD4 FP 40, rCAG RNA binder 38 | rCAG binder conf inactive | DNA CAG counter 7.7 | ABHD4 confirm 31
COCCOC(=O)C1=C(N)Oc2c(c(=O)oc3ccccc23)[C@@]12C(=O)Nc1ccccc12	none
COc1ccc(CN2C(=O)NC(=O)/C(=C\c3ccco3)C2=O)cc1	rCAG RNA binder 43 | rCAG binder conf inactive | DNA CAG counter 12
COc1ccc(N2C(=O)NC(=O)/C(=C\c3ccc([N+](=O)[O-])s3)C2=O)cc1	PRMT1 inh 39, rCAG RNA binder 76 | rCAG binder conf 54 | DNA CAG counter 21 | PRMT1 inh conf 50
CCCC12CN3CCN(CC(C3)/C1=N\NC(=O)c1ccncc1)C2	none
O=C1NC(=S)N(c2ccc(F)cc2)C(=O)/C1=C/c1ccccc1O	none
CC[C@@H]1c2ccccc2[C@@H]2CC[C@H]1N2c1ccccc1	none (no result: HTRA1 inh)
COC(=O)C1=C(c2ccccc2)C[C@@H]2CC[C@H]1N2C(=O)NCCNC(C)=O	none
O=C1CC(=O)N(Cc2ccccc2)C(=O)N1Cc1ccccc1	rCAG RNA binder 46 | rCAG binder conf inactive | DNA CAG counter 6.3
Cn1c(O)c(C(c2ccncc2)c2c(O)n(C)c(=S)n(C)c2=O)c(=O)n(C)c1=S	PRMT1 inh 38 | PRMT1 inh conf inactive
CCC(=NCCCn1ccnc1)c1c(O)n(Cc2ccccc2)c(=O)[nH]c1=O	none
N#CC(=C(O)c1ccc(S(=O)(=O)N(CCCl)CCCl)cc1)c1nc2ccccc2[nH]1	none
Cc1cccc(OCCn2cccc2/C=C2/C(=O)NC(=O)N(Cc3ccco3)C2=O)c1	rCAG RNA binder 35 (no result: HTRA1 inh) | rCAG binder conf inactive | DNA CAG counter 7.7
O=C1NC(=O)N(Cc2ccco2)C(=O)/C1=C\c1cccn1CCOc1ccc(Cl)cc1	rCAG RNA binder 35 | rCAG binder conf inactive | DNA CAG counter 7.6
O=C(Oc1ccc([N+](=O)[O-])cc1)N1CCC(N2CCCCC2)CC1	none
COc1ccc(Cn2c(O)c(/C=N/NC(=O)c3ccccc3O)c(=O)[nH]c2=O)cc1	mABHD4 FP 30, rCAG RNA binder 91 | rCAG binder conf 76 | DNA CAG counter 37 | ABHD4 confirm 38
COc1cc2c(c(OC)c1O)-c1ccc(OC)c(=O)cc1C(NC(=O)C(F)(F)F)CC2 (configuration not stated)	none
O=C(NCc1cccnc1)C(Cl)(Cl)Cl	none
CCn1c(O)c(/C(C)=N/N2CCCCC2c2cccnc2)c(=O)[nH]c1=S (configuration not stated)	none
O=C1NC(=O)N(CCC2=CCCCC2)C(=O)/C1=C\c1cccs1	PRMT1 inh 31, rCAG RNA binder 42 | rCAG binder conf inactive | DNA CAG counter inactive | PRMT1 inh conf inactive
O=C1NC(=S)N(c2ccccc2)C(=O)/C1=C/c1ccco1	PRMT1 inh 55, rCAG RNA binder 89 | rCAG binder conf 90 | DNA CAG counter 63 | PRMT1 inh conf 74
S=P(N1CCCCCC1)(N1CC1)N1CC1	PRMT1 inh 30.5 | PRMT1 inh conf inactive
CN1C(=O)C(=Cc2ccccc2OS(=O)(=O)c2ccccc2)C(=O)N(C)C1=O	PRMT1 inh 33.9 | PRMT1 inh conf inactive
COc1ccc(CN2C(=O)NC(=O)/C(=C/c3ccc([N+](=O)[O-])s3)C2=O)cc1	PRMT1 inh 31, rCAG RNA binder 94 | rCAG binder conf 94 | DNA CAG counter 72 | PRMT1 inh conf 66
COc1ccc(N2C(=O)NC(=O)/C(=C/c3ccc(N4CCOCC4)cc3)C2=O)cc1	none (no result: HTRA1 inh)
